Legend:
neutrophil granules = settings: ref column Ref. of Table 1 ([5], [8], [9], [42], [60], [61], [65], [75]–[93]); cited from earlier work
[1] = Photophysical study: fluorescence spectra and quantum yields; type: physicochemical; settings: for solvatochromism Δmaxλem: various solvents, 50 μM
[2] = test system: zebrafish neutrophil granules; assay: HAB labeling of live zebrafish embryos and larvae, confocal imaging; type: in vivo, zebrafish (Danio rerio)
How it was run: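 Wild-type AB or transgenic embryos/larvae (24 hpf to 6 dpf, 28.5 °C staging) were incubated 1 h in the dark at room temperature with probe at 10 μM in Volvic water, from a 10 mM DMSO stock; controls got 0.1% DMSO. For equilibrium imaging, larvae were anaesthetised (tricaine) and mounted in 1% low-melt agarose with probe. For diffusion imaging, larvae were washed and mounted probe-free. Confocal imaging was done at 23–26 °C: excitation 488 nm, emission 550–650 nm.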

[3] = target: bovine serum albumin (BSA) (Bos taurus, UniProt P02769); assay: Protein-dependent fluorogenesis: titration of HAB with BSA in TRIS buffer; type: binding
Sequence of bovine serum albumin (BSA) (P02769 25-607): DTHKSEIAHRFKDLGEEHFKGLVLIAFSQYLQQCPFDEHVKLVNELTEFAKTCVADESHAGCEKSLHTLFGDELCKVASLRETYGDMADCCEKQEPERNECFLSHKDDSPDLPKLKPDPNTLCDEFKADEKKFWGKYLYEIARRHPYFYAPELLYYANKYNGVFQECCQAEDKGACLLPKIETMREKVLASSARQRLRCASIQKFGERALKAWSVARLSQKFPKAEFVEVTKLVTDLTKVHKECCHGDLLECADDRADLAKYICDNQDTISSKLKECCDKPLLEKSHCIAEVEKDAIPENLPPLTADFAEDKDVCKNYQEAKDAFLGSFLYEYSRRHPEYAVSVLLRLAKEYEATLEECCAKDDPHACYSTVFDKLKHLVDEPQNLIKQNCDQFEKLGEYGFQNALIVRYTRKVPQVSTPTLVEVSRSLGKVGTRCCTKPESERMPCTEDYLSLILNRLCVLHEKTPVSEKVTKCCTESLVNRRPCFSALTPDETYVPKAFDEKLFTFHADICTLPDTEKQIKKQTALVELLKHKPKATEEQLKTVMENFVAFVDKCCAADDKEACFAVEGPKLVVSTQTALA
How it was run: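 Probe at 50 μM in Tris buffer (Tris·HCl 10 mM, pH 7.0, NaCl 100 mM, MgCl2 5 mM) was titrated with BSA. Emission spectra were recorded at 360 nm excitation over 0–1 mg mL−1 BSA and at 420 nm excitation over 1–10 mg mL−1. Fluorescence turn-on was taken at 420 nm excitation with 10 mg ml−1 BSA.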

Caenorhabditis elegans = assay: HAB labeling of live Caenorhabditis elegans; settings: in vivo
myeloperoxidase = assay: HAB labeling in myeloperoxidase knock-out; type: in vivo, zebrafish (Danio rerio); settings: spotless mutant strain, equilibrium conditions
[4] = pKa prediction with ACD software; settings: from predicted pKa 3.97
[5] = test system: lymphocytes, monocytes, erythrocytes and thrombocytes (platelets); assay: HAB labeling of other human blood cell populations; type: cell-based; settings: 10 μM, same conditions as purified neutrophils
How it was run: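 PBMC were taken from the top layer of the Percoll gradient used for neutrophil purification. Live lymphocytes, erythrocytes, monocytes and thrombocytes were imaged by confocal fluorescence and DIC with probe at 10 μM, using the same settings as for the neutrophils.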

zebrafish larvae [6] = assay: Toxicity in live zebrafish larvae; type: in vivo, zebrafish (Danio rerio); settings: up to 48 h incubation
[7] = log D7.4 partition coefficient, n-octanol / pH 7.4 PBS; type: physicochemical; settings: from log D7.4 values
How it was run: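 Partition coefficients were measured between n-octanol and pH 7.4 phosphate-buffered saline at 20 °C, alongside reference chalcones.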

[8] = test system: live primary human neutrophils; assay: HAB labeling of live human primary neutrophils; type: cell-based; settings: 10 μM
How it was run: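 Neutrophils were purified from human blood: plasma removal, dextran sedimentation of red cells, then a 51–42% Percoll gradient. Remaining red cells were cleared with CD235a beads. Cells went into RPMI/10 mM Hepes at 2 × 10^6 per mL and adhered 20 min at room temperature in glass-bottom dishes. Medium was replaced with probe at 1, 5 or 10 μM in RPMI/Hepes, followed by live confocal fluorescence and DIC imaging.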

chemokine CXCL12a = settings: 10 μM, zebrafish model ref [56]; cited from earlier work
zebrafish larvae [9] = assay: Chalcone 18 alone in 72 hpf larvae, confocal imaging; type: in vivo, zebrafish (Danio rerio)

In the case of `Nc1cccc2c(=O)[nH][nH]c(=O)c12` [Luminol], the “Histopermeability for live animal imaging” value (shortened to “Histopermeability”) (neutrophil granules) is listed as “No (in vitro only)”.
For `Nc1cccc2ccc(/C=C/C(=O)c3ccccc3)cc12` [Compound 6, (E)-3-(8-aminonaphthalen-2-yl)-1-phenylprop-2-en-1-one], the “solvatochromism Δmaxλem” value [1] was roughly 140 nm.
For `COC(=O)c1ccccc1C1c2ccc(N)cc2Oc2cc(N)ccc21` [Dihydrorhodamine 123], the “Histopermeability” value (neutrophil granules) is listed as “No (in vitro only)”.
For `Nc1cccc2ccc(/C=C/C(=O)c3ccc(O)cc3)cc12` [HAB, (E)-3-(8-aminonaphthalen-2-yl)-1-(4-hydroxyphenyl)prop-2-en-1-one], the “fold higher quantum yield than 5-amino regioisomer 12” value ([1]; toluene) was “ca. 20 fold”, the “solvatochromism Δmaxλem” value [1] was roughly 140 nm and the “compartment labeled within neutrophils” value ([2]; 10 μM, 72 hpf larvae, confocal plus DIC) was “co-localize with neutrophil granules”. The “developmental stage at which labeling first appeared” value ([2]; 10 μM, 60 min, ventral tail of embryo) was 32 hpf, the co-localization with macrophages ([2]; 10 μM, Tg(mfap4:mCherry-F) 72 hpf larvae) was “did not co-localize” and the co-localization with neutrophils ([2]; 10 μM, Tg(mpx:GAL4/UAS-E1b:nsfB-mCherry) 72 hpf larvae) was “perfectly colocalized with all neutrophils”. The “HAB labeling after or before formaldehyde fixation” value ([2]; 1 or 4% formaldehyde, two hours, room temperature) was “failed to detect HAB labeling”, the “bathochromic shift Δλem upon binding to BSA” value [3] was 133 nm and the “bathochromic shift Δλex upon binding to BSA” value [3] was 60 nm. The “fluorescence turn-on (FTO) upon binding to BSA” value ([3]; excitation 420 nm, BSA 10 mg ml^–1, HAB 50 μM) was 21.5, the “microscopic visualization in C. elegans” value (Caenorhabditis elegans) was “could not be microscopically visualized” and the “labeling in myeloperoxidase knock-out larvae” value (myeloperoxidase) was “qualitatively and quantitatively indistinguishable from wild-type larvae”. For the same compound, the “basicity, fold lower than that of acidotropic amines” value [4] was “about 10^5 fold”, the “labeling of lymphocytes, monocytes, erythrocytes and thrombocytes” value [5] was “weakly to faintly labeled” and the “toxicity of HAB” value (zebrafish larvae [6]) was “absence of toxicity”. For the same compound, the “fold more hydrophilic than 4′-deshydroxy congener 6” value [7] was 2 fold, the “labeling of activated neutrophils” value [8] was “intense labeling of cells at the level of subcellular granular structures” and the “labeling of non-activated neutrophils” value [8] was “intense but diffuse fluorescent labeling”.
In the case of `COc1cc(/C=C/C(=O)c2ccc(Cl)cc2)ccc1O` [Compound 18, 4-hydroxy-3-methoxy-4′-chlorochalcone], the “biological effects as inhibitor of CXCL12a” value (chemokine CXCL12a) is listed as “moderate biological effects”, the “fluorescent detection by GFP filters” value (chemokine CXCL12a) is listed as “not fluorescently detected” and the type of staining (zebrafish larvae [9]; 100 μM, 72 hpf larvae) is listed as “interstitial histological labeling”. For the same compound, the “fluorescence of 18 alone in larvae” value (zebrafish larvae [9]; 100 μM, 72 hpf larvae, excitation 488 nm) was “green-yellow fluorescence” and the cytopermeability (zebrafish larvae [9]; even at high concentration) was “not cytopermeable”.
In the case of `CC1(C)Nc2cccc3c(N=Nc4ccc(N=Nc5ccccc5)c5ccccc45)ccc(c23)N1` [Sudan Black B], the “Histopermeability” value (neutrophil granules) is given as “No (FA fixation in vivo)”.
